# Results: ChEMBL document CHEMBL1212764, “Antimicrobial resistance in Haemophilus influenzae respiratory tract isolates in Korea: results of a nationwide acute respiratory infections surveillance” (2010)
# Columns and labels:
# Format in all cases: functional
# Haemophilus influenzae [1] = experiment: Antimicrobial activity against Haemophilus influenzae isolate by broth microdilution method
# Summary of the method: (§1)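 Broth microdilution MIC in freshly prepared Haemophilus test medium per 2008 CLSI guidelines; H. influenzae ATCC 49247 and ATCC 49766 as control strains. Isolates from outpatient nasal aspirates (no prior antibiotics), cultured on blood agar with S. aureus streak and chocolate agar. PBP3 substitutions deduced from ftsI sequencing against the Rd strain; β-lactamase genes (TEM-1, ROB-1) detected by PCR.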
# Haemophilus influenzae [2] = experiment: Antimicrobial activity against beta-lactamase-negative, ampicillin-sensitive Haemophilus influenzae by broth microdilution method; summary of the method: as §1
# Haemophilus influenzae [3] = experiment: Antimicrobial activity against Beta-lactamase-positive, ampicillin-resistant Haemophilus influenzae by broth microdilution method; summary of the method: as §1
# Haemophilus influenzae [4] = experiment: Antimicrobial activity against Beta-lactamase-negative, ampicillin-resistant Haemophilus influenzae by broth microdilution method; summary of the method: as §1
# Haemophilus influenzae [5] = experiment: Antimicrobial activity against Beta-lactamase-positive, ampicillin-cluvulanate-resistant Haemophilus influenzae by broth microdilution method; summary of the method: as §1
# Haemophilus influenzae [6] = experiment: Antimicrobial activity against Beta-lactamase-negative, ampicillin-resistant Haemophilus influenzae with Asp350Asn, Ser357Asp, Met377Ile, Ser385Thr, Arg517His substitutions in penicillin-binding protein 3 by broth microdilution method; summary of the method: as §1
# Haemophilus influenzae [7] = experiment: Antimicrobial activity against Beta-lactamase-negative, ampicillin-resistant Haemophilus influenzae with Gly490Glu, Asn526Lys substitutions in penicillin-binding protein 3 by broth microdilution method; summary of the method: as §1
# Haemophilus influenzae [8] = experiment: Antimicrobial activity against Beta-lactamase-negative, ampicillin-resistant Haemophilus influenzae with Asp350Asn, Met377Ile, Asn526Lys substitutions in penicillin-binding protein 3 by broth microdilution method; summary of the method: as §1
# Haemophilus influenzae [9] = experiment: Antimicrobial activity against Beta-lactamase-negative, ampicillin-resistant Haemophilus influenzae with Asp350Asn, Met377Ile, Gly490Glu, Asn526Lys substitutions in penicillin-binding protein 3 by broth microdilution method; summary of the method: as §1
# Haemophilus influenzae [10] = experiment: Antimicrobial activity against Beta-lactamase-negative, ampicillin-resistant Haemophilus influenzae with Ala502Val, Asn526Lys substitutions in penicillin-binding protein 3 by broth microdilution method; summary of the method: as §1
# Haemophilus influenzae [11] = experiment: Antimicrobial activity against Beta-lactamase-negative, ampicillin-resistant Haemophilus influenzae with Asp350Asn, Met377Ile, Ala502Val, Asn526Lys substitutions in penicillin-binding protein 3 by broth microdilution method; summary of the method: as §1
# Haemophilus influenzae [12] = experiment: Antimicrobial activity against Beta-lactamase-negative, ampicillin-resistant Haemophilus influenzae with Asp350Asn, Met377Ile, Gly490Glu, Ala502Val, Asn526Lys substitutions in penicillin-binding protein 3 by broth microdilution method; summary of the method: as §1
# Haemophilus influenzae [13] = experiment: Antimicrobial activity against Beta-lactamase-negative, ampicillin-resistant Haemophilus influenzae with Ser311Pro, Ala502Thr, Asn526Lys substitutions in penicillin-binding protein 3 by broth microdilution method; summary of the method: as §1
# Haemophilus influenzae [14] = experiment: Antimicrobial activity against Beta-lactamase-negative, ampicillin-resistant Haemophilus influenzae with Ile449Val, Ala502Thr, Asn526Lys substitutions in penicillin-binding protein 3 by broth microdilution method; summary of the method: as §1
# Haemophilus influenzae [15] = experiment: Antimicrobial activity against Beta-lactamase-negative, ampicillin-resistant Haemophilus influenzae with Asp350Asn, Ser357Asp, Met377Ile, Ser385Thr, Ala502Thr, Asn526Lys substitutions in penicillin-binding protein 3 by broth microdilution method; summary of the method: as §1
# Haemophilus influenzae [16] = experiment: Antimicrobial activity against Beta-lactamase-negative, ampicillin-resistant Haemophilus influenzae with Asp350Asn, Ser357Asp, Ser385Thr, Leu389Phe, Ala502Thr, Asn526Lys substitutions in penicillin-binding protein 3 by broth microdilution method; summary of the method: as §1
# Haemophilus influenzae [17] = experiment: Antimicrobial activity against Beta-lactamase-negative, ampicillin-resistant Haemophilus influenzae with Ile449Val, Asn526Lys substitutions in penicillin-binding protein 3 by broth microdilution method; summary of the method: as §1
# Haemophilus influenzae [18] = experiment: Antimicrobial activity against Beta-lactamase-negative, ampicillin-resistant Haemophilus influenzae with Asp350Asn, Ser357Asp, Met377Ile, Ser385Thr, Leu389Phe, substitutions in penicillin-binding protein 3 by broth microdilution method; summary of the method: as §1
# Haemophilus influenzae [19] = experiment: Antimicrobial activity against Beta-lactamase-negative, ampicillin-resistant Haemophilus influenzae with penicillin-binding protein 3 by broth microdilution method; summary of the method: as §1
# Haemophilus influenzae [20] = experiment: Antimicrobial activity against Beta-lactamase-positive, ampicillin-cluvulanate-resistant Haemophilus influenzae with Asp350Asn, Ser357Asp, Met377Ile, Ser385Thr, Arg517His substitutions in penicillin-binding protein 3 by broth microdilution method; summary of the method: as §1
# Haemophilus influenzae [21] = experiment: Antimicrobial activity against Beta-lactamase-positive, ampicillin-cluvulanate-resistant Haemophilus influenzae with Asp350Asn, Met377Ile, Asn526Lys substitutions in penicillin-binding protein 3 by broth microdilution method; summary of the method: as §1
# Haemophilus influenzae [22] = experiment: Antimicrobial activity against Beta-lactamase-positive, ampicillin-cluvulanate-resistant Haemophilus influenzae with Asp350Asn, Met377Ile, Ser385Thr, Asn526Lys substitutions in penicillin-binding protein 3 by broth microdilution method; summary of the method: as §1
# Haemophilus influenzae [23] = experiment: Antimicrobial activity against Beta-lactamase-positive, ampicillin-cluvulanate-resistant Haemophilus influenzae with Asp350Asn, Met377Ile, Ala502Val, Asn526Lys substitutions in penicillin-binding protein 3 by broth microdilution method; summary of the method: as §1
# Haemophilus influenzae [24] = experiment: Antimicrobial activity against Beta-lactamase-positive, ampicillin-cluvulanate-resistant Haemophilus influenzae with Ala502Val, Asn526Lys substitutions in penicillin-binding protein 3 by broth microdilution method; summary of the method: as §1
# Haemophilus influenzae [25] = experiment: Antimicrobial activity against Beta-lactamase-positive, ampicillin-cluvulanate-resistant Haemophilus influenzae with Asp350Asn, Met377Ile, Gly490Glu, Ala502Val, Asn526Lys substitutions in penicillin-binding protein 3 by broth microdilution method; summary of the method: as §1
# Haemophilus influenzae [26] = experiment: Antimicrobial activity against Beta-lactamase-positive, ampicillin-cluvulanate-resistant Haemophilus influenzae with Ala368Thr, Ala502Thr, Asn526Lys substitutions in penicillin-binding protein 3 by broth microdilution method; summary of the method: as §1
# Haemophilus influenzae [27] = experiment: Antimicrobial activity against Beta-lactamase-positive, ampicillin-cluvulanate-resistant Haemophilus influenzae with Asp350Asn, Ser357Asp, Ala437Ser, Ala502Thr, Asn526Lys substitutions in penicillin-binding protein 3 by broth microdilution method; summary of the method: as §1
# Haemophilus influenzae [28] = experiment: Antimicrobial activity against Beta-lactamase-positive, ampicillin-cluvulanate-resistant Haemophilus influenzae with Asp350Asn, Ala502Thr, Asn526Lys substitutions in penicillin-binding protein 3 by broth microdilution method; summary of the method: as §1
# Haemophilus influenzae [29] = experiment: Antimicrobial activity against Beta-lactamase-positive, ampicillin-cluvulanate-resistant Haemophilus influenzae with Ile449Val, Asn526Lys substitutions in penicillin-binding protein 3 by broth microdilution method; summary of the method: as §1
# Haemophilus influenzae [30] = experiment: Antimicrobial activity against Beta-lactamase-positive, ampicillin-cluvulanate-resistant Haemophilus influenzae with Asp350Asn, Ala437Ser substitutions in penicillin-binding protein 3 by broth microdilution method; summary of the method: as §1
smiles,measurement,setting,value
CC1(C)S[C@@H]2[C@H](NC(=O)[C@H](N)c3ccccc3)C(=O)N2[C@H]1C(=O)O [AMPICILLIN],MIC50,Haemophilus influenzae [1],16 µg/mL
same,MIC90,Haemophilus influenzae [1],256 µg/mL
same,MIC50,Haemophilus influenzae [2],1 µg/mL
same,MIC90,Haemophilus influenzae [2],1 µg/mL
same,MIC50,Haemophilus influenzae [3],128 µg/mL
same,MIC90,Haemophilus influenzae [3],256 µg/mL
same,MIC50,Haemophilus influenzae [4],2 µg/mL
same,MIC90,Haemophilus influenzae [4],8 µg/mL
same,MIC50,Haemophilus influenzae [5],256 µg/mL
same,MIC90,Haemophilus influenzae [5],> 512 µg/mL
same,MIC,Haemophilus influenzae [6],2 µg/mL
same,MIC,Haemophilus influenzae [7],4 µg/mL
same,MIC,Haemophilus influenzae [8],4 µg/mL
same,MIC,Haemophilus influenzae [9],4 µg/mL
same,MIC,Haemophilus influenzae [10],2.2 µg/mL
same,MIC,Haemophilus influenzae [11],2.2 µg/mL
same,MIC,Haemophilus influenzae [12],2.2 µg/mL
same,MIC,Haemophilus influenzae [13],2.8 µg/mL
same,MIC,Haemophilus influenzae [14],2.8 µg/mL
same,MIC,Haemophilus influenzae [15],2.8 µg/mL
same,MIC,Haemophilus influenzae [16],2.8 µg/mL
same,MIC,Haemophilus influenzae [17],2.7 µg/mL
same,MIC,"Haemophilus influenzae [17]; Haemophilus influenzae, read-out: MIC",2.7 µg/mL
same,MIC,Haemophilus influenzae [18],5.3 µg/mL
same,MIC,Haemophilus influenzae [19],2 µg/mL
same,MIC,Haemophilus influenzae [20],192 µg/mL
same,MIC,Haemophilus influenzae [21],288 µg/mL
same,MIC,Haemophilus influenzae [22],288 µg/mL
same,MIC,Haemophilus influenzae [23],230 µg/mL
same,MIC,Haemophilus influenzae [24],230 µg/mL
same,MIC,Haemophilus influenzae [25],230 µg/mL
same,MIC,Haemophilus influenzae [26],208 µg/mL
same,MIC,Haemophilus influenzae [27],208 µg/mL
same,MIC,Haemophilus influenzae [28],208 µg/mL
same,MIC,Haemophilus influenzae [29],512 µg/mL
same,MIC,Haemophilus influenzae [30],512 µg/mL
